The record followed here is article PMC8210293 (Experimental and Therapeutic Medicine, 2021).

By IC50 is commonly meant the concentration at which inhibition is half-maximal. As usually defined, the Ki is a measure of affinity in units of concentration, obtained from inhibition or displacement.

Common to all, as to format: in vitro ADME
Assay [1] has as its target T1, recombinant human UGT1A9 (Homo sapiens, UniProt O60656).
T1 sequence (O60656 26-530): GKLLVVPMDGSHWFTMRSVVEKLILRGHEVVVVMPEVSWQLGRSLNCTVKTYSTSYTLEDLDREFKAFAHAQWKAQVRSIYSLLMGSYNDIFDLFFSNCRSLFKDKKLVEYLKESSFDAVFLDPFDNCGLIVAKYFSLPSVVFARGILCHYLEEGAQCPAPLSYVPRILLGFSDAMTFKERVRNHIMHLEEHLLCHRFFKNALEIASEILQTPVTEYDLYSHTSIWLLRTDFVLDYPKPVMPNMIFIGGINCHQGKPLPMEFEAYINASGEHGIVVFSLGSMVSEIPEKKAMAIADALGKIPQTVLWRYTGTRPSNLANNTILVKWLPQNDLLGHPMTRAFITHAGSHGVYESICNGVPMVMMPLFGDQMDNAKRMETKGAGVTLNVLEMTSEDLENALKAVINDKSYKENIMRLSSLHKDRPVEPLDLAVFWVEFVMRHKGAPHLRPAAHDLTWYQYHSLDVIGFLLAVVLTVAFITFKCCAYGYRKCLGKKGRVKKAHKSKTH
The assay is described as follows: Inhibition of recombinant UGT1A9-catalyzed 4-MU glucuronidation. The essentials: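 UGT1A9 incubations used recombinant human enzyme from baculovirus-insect cells (0.05 mg/ml), 30 µM 4-MU, 5 mM UDPGA, 5 mM MgCl2, 50 mM Tris-HCl pH 7.4, DMSO <0.5%. Preincubated 5 min at 37 °C, UDPGA-started, run 30 min, stopped with cold methanol plus internal standard. 4-MU-G by LC-MS/MS MRM. Remaining activity vs blank at 50 µM. […] Ki and type from model fits and Lineweaver-Burk/Dixon plots.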

The target of assay [2] is T2, recombinant human UGT1A1 (Homo sapiens, UniProt P22309).
T2 sequence (P22309 26-533): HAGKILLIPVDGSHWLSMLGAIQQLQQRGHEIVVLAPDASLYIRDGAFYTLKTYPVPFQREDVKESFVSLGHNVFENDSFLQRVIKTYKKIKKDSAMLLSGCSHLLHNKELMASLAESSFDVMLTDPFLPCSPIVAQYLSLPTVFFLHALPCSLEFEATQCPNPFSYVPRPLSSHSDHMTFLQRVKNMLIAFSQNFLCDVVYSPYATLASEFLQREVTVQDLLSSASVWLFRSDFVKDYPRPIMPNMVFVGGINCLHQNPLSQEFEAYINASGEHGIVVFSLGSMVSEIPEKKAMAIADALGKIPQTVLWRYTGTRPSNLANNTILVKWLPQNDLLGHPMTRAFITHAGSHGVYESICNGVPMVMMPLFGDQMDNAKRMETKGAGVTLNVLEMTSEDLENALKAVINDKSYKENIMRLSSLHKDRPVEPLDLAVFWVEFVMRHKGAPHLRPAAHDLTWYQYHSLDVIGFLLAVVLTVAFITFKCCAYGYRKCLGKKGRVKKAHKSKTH
The assay is described as follows: Inhibition of recombinant UGT1A1-catalyzed 4-MU glucuronidation. The essentials: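 Recombinant human UGT1A1 from baculovirus-infected insect cells (0.125 mg/ml), 30 µM 4-MU, 5 mM UDPGA, 5 mM MgCl2, 50 mM Tris-HCl pH 7.4, DMSO <0.5%. Preincubated 5 min at 37 °C, started with UDPGA, run 120 min, stopped with cold methanol plus internal standard. 4-MU-G measured by LC-MS/MS MRM. Remaining activity vs blank at 50 µM. […] Ki by model fitting. Type from Lineweaver-Burk/Dixon plots.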

Assay [3] deals with T3, recombinant human UGT1A3 (Homo sapiens, UniProt P35503).
T3 sequence (P35503 29-534): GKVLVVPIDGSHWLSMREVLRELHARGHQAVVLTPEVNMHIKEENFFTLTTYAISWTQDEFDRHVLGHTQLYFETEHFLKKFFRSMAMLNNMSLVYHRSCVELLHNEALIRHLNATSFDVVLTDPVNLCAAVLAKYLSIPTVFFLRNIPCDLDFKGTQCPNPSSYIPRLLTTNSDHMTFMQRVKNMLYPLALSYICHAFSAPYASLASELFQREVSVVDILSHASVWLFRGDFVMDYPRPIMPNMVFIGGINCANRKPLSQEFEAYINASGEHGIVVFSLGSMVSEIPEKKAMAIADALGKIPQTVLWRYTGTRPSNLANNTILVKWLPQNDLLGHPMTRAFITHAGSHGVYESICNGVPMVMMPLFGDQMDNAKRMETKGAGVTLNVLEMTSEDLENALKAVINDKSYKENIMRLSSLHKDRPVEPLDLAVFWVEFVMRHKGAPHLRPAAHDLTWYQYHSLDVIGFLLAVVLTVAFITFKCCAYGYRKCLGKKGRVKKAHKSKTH
The assay is described as follows: Inhibition of recombinant UGT1A3-catalyzed 4-MU glucuronidation. The note with it: for Ki: UGT1A3. The essentials:
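Insect-cell-expressed recombinant human UGT1A3 (0.05 mg/ml), 1,200 µM 4-MU, 5 mM UDPGA, 5 mM MgCl2, 50 mM Tris-HCl pH 7.4, DMSO <0.5%. Preincubated 5 min at 37 °C, UDPGA-initiated, run 120 min, quenched with cold methanol plus internal standard. 4-MU-G by LC-MS/MS MRM. Remaining activity vs blank at 50 µM. […] Ki from inhibition-model fits and Lineweaver-Burk/Dixon plots.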

The target of assay [4] is T4, recombinant human UGT1A6 (Homo sapiens, UniProt P19224).
T4 sequence (P19224 27-532): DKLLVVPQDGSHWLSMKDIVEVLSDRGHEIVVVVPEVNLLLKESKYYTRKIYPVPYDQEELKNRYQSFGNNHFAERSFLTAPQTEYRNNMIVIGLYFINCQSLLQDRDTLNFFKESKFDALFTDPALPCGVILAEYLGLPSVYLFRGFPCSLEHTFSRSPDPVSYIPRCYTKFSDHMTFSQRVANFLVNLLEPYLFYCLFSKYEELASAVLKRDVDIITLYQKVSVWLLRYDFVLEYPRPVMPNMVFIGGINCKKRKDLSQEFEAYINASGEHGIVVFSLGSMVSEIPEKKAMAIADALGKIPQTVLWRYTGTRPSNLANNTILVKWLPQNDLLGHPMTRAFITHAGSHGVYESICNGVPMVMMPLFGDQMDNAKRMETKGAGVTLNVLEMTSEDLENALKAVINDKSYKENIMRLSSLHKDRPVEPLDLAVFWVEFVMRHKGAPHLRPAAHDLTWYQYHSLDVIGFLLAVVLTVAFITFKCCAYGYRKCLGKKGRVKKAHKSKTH
The assay is described as follows: Inhibition of recombinant UGT1A6-catalyzed 4-MU glucuronidation. The conditions noted are these: Dixon and Lineweaver-Burk plots.

Regarding `O=c1c(O)c(-c2ccc(O)c(O)c2)oc2cc(O)cc(O)c12` [Quercetin, 3,3',4',5,7-pentahydroxyflavone], the IC50 stood at 2.81 µM in assay [1], 7.47 µM in assay [2] and 10.6 µM in assay [3]. Moreover, the Ki in assay [1] was 0.51 µM; in assay [2] (Inhibitory potential class based on Ki, UGT1A1) it was 1 to 10 µM; in assay [3] (Inhibitory potential class based on Ki) it was 1 to 10 µM; in assay [3] (Ki, second plot of Lineweaver-Burk slopes) it was 1.6 µM. The Inhibition type entry in assay [1] (UGT1A9, Dixon and Lineweaver-Burk plots) is “competitive inhibition”; in assay [2] (UGT1A1, Dixon and Lineweaver-Burk plots), “non-competitive inhibition”; in assay [4], “non-competitive inhibition”.
